# Measured values: ChEMBL document CHEMBL4196022, “Alkynyl-containing phenylthiazoles: Systemically active antibacterial agents effective against methicillin-resistant Staphylococcus aureus (MRSA)” (Eur J Med Chem, 2018)
# Key:
# Staphylococcus aureus [1] = assay: Potency index, ratio of vancomycin MIC to compound MIC for antibacterial activity against vancomycin-resistant Staphylococcus aureus VRS11a; format: functional
# Staphylococcus aureus [2] = assay: Antibacterial activity against vancomycin-resistant Staphylococcus aureus VRS10 after 20 hrs by broth microdilution assay; format: functional; details: VRS10, 20 h
# Summary of the method: (§1)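 Broth microdilution per CLSI in cation-adjusted Mueller Hinton broth. Compounds serially diluted, in triplicate. Incubation at 37 °C for at least 20 hours. MIC taken as the lowest concentration with no visible bacterial growth.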
# Staphylococcus aureus [3] = assay: Potency index, ratio of vancomycin MIC to compound MIC for antibacterial activity against vancomycin-resistant Staphylococcus aureus VRS10; format: functional
# Staphylococcus aureus [4] = assay: Ratio of MBC to MIC for vancomycin-resistant Staphylococcus aureus VRS10; format: functional
# Summary of the method: (§2)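 MBC/MIC ratio. […] MBC by plating no-growth wells onto tryptic soy agar at 37 °C for at least 18 h; taken as the concentration giving 99.9% growth inhibition.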
# Staphylococcus aureus [5] = assay: Ratio of MBC to MIC for methicillin-resistant Staphylococcus aureus NRS119; format: functional; summary of the method: as §2
# Staphylococcus aureus [6] = assay: Bactericidal activity against methicillin-resistant Staphylococcus aureus USA300 up to 18 hrs by broth microdilution assay; format: functional; details: USA300, 18 h, read-out: MBC99.9
# Staphylococcus aureus [7] = assay: Bactericidal activity against methicillin-resistant Staphylococcus aureus NRS107 up to 18 hrs by broth microdilution assay; format: functional; details: NRS107, 18 h, read-out: MBC99.9
# Staphylococcus aureus [8] = assay: Ratio of MBC to MIC for vancomycin-resistant Staphylococcus aureus VRS11a; format: functional; summary of the method: as §2
# Staphylococcus aureus [9] = assay: Antibacterial activity against vancomycin-resistant Staphylococcus aureus VRS11a after 20 hrs by broth microdilution assay; format: functional; summary of the method: as §1
# Staphylococcus aureus [10] = assay: Antibacterial activity against methicillin-resistant Staphylococcus aureus NRS119 after 20 hrs by broth microdilution assay; format: functional; details: NRS119, 20 h; summary of the method: as §1
# Staphylococcus aureus [11] = assay: Antibacterial activity against methicillin-resistant Staphylococcus aureus NRS107 after 20 hrs by broth microdilution assay; format: functional; details: NRS107, 20 h; summary of the method: as §1
# Staphylococcus aureus [12] = assay: Bactericidal activity against methicillin-resistant Staphylococcus aureus NRS119 up to 18 hrs by broth microdilution assay; format: functional; details: NRS119, 18 h, read-out: MBC99.9
# Staphylococcus aureus [13] = assay: Antibacterial activity against vancomycin-resistant Staphylococcus aureus VRS12 after 20 hrs by broth microdilution assay; format: functional; details: VRS12, 20 h; summary of the method: as §1
# Staphylococcus aureus [14] = assay: Bactericidal activity against methicillin resistant vancomycin-resistant Staphylococcus aureus VRS12 up to 18 hrs by broth microdilution assay; format: functional; details: VRS12, 18 h, read-out: MBC99.9
# Summary of the method: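 MBC set up from the MIC plates. Aliquots from wells with no growth spotted onto tryptic soy agar and incubated at 37 °C for at least 18 hours. MBC taken as the lowest concentration giving 99.9% inhibition of bacterial growth.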
# Staphylococcus aureus [15] = assay: Bactericidal activity against methicillin resistant vancomycin-resistant Staphylococcus aureus VRS11a up to 18 hrs by broth microdilution assay; format: functional; details: read-out: MBC99.9
# Staphylococcus aureus [16] = assay: Ratio of MBC to MIC for methicillin-resistant Staphylococcus aureus USA300; format: functional; summary of the method: as §2
# Staphylococcus aureus [17] = assay: Antibacterial activity against methicillin-resistant Staphylococcus aureus NRS123 (USA400) after 20 hrs by broth microdilution assay; format: functional; summary of the method: as §1
# Staphylococcus aureus [18] = assay: Ratio of MBC to MIC for methicillin-resistant Staphylococcus aureus NRS107; format: functional; summary of the method: as §2
# Staphylococcus aureus [19] = assay: Bactericidal activity against methicillin resistant vancomycin-resistant Staphylococcus aureus VRS10 up to 18 hrs by broth microdilution assay; format: functional; details: VRS10, 18 h, read-out: MBC99.9
# Staphylococcus aureus [20] = assay: Ratio of MBC to MIC for vancomycin-resistant Staphylococcus aureus VRS12; format: functional; summary of the method: as §2
# Staphylococcus aureus [21] = assay: Bactericidal activity against methicillin resistant Staphylococcus aureus NRS123 (USA400) up to 18 hrs by broth microdilution assay; format: functional; details: read-out: MBC99.9
# Staphylococcus aureus [22] = assay: Ratio of MBC to MIC for methicillin-resistant Staphylococcus aureus NRS123 (USA400); format: functional; summary of the method: as §2
# Staphylococcus aureus [23] = assay: Potency index, ratio of vancomycin MIC to compound MIC for antibacterial activity against vancomycin-resistant Staphylococcus aureus VRS12; format: functional
# Staphylococcus aureus [24] = assay: Antibacterial activity against methicillin-resistant Staphylococcus aureus USA300 after 20 hrs by broth microdilution assay; format: functional; details: USA300, 20 h; summary of the method: as §1
# HRT-18 cell line = assay: Cytotoxicity against human HRT18 cells assessed as reduction in cell viability up to 32 ug/ml after 2 hrs by MTS assay; format: cell-based; details: hrt-18, 2 h
# [25] = Selectivity index, ratio of toxic concentration for human HRT18 cells to MIC for methicillin-resistant Staphylococcus aureus; format: toxicity; details: read-out: Selectivity Index
SMILES,Ratio (Staphylococcus aureus [1]),MIC (Staphylococcus aureus [2]) [µg/mL],Ratio (Staphylococcus aureus [3]),Ratio (Staphylococcus aureus [4]),MBC (Staphylococcus aureus [6]) [µg/mL],MBC (Staphylococcus aureus [7]) [µg/mL],MIC (Staphylococcus aureus [9]) [µg/mL],MIC (Staphylococcus aureus [10]) [µg/mL],MIC (Staphylococcus aureus [11]) [µg/mL],MBC (Staphylococcus aureus [12]) [µg/mL],MIC (Staphylococcus aureus [13]) [µg/mL],MBC (Staphylococcus aureus [14]) [µg/mL],MBC (Staphylococcus aureus [15]) [µg/mL],Ratio (Staphylococcus aureus [16]),MIC (Staphylococcus aureus [17]) [µg/mL],Ratio (Staphylococcus aureus [18]),MBC (Staphylococcus aureus [19]) [µg/mL],Ratio (Staphylococcus aureus [20]),MBC (Staphylococcus aureus [21]) [µg/mL],MIC (Staphylococcus aureus [24]) [µg/mL],also measured
C/C(=N\NC1=NCCN1)c1sc(-c2ccc(C#CC3CCCC3)cc2)nc1C,>100,4,>100,<=3,16,32,8,32,16,32,16,16,8,<=3,16,<=3,8,<=3,32,4,Ratio (Staphylococcus aureus [5]): <=3; Ratio (Staphylococcus aureus [8]): <=3; Ratio (Staphylococcus aureus [22]): <=3; Ratio (Staphylococcus aureus [23]): >100
CCCCCCC#Cc1ccc(-c2nc(C)c(/C(C)=N/NC(=N)N)s2)cc1,>100,2,>100,<=3,8,8,0.5,1,4,4,2,4,2,<=3,4,<=3,4,<=3,4,4,Activity (HRT-18 cell line): Non-Toxic; Ratio (Staphylococcus aureus [5]; read-out: Ratio): 4; Ratio (Staphylococcus aureus [8]; read-out: Ratio): 4; selectivity ratio [25]: 7 to 31; Ratio (Staphylococcus aureus [22]): <=3; Ratio (Staphylococcus aureus [23]): 8
C/C(=N\NC1=NCCN1)c1sc(-c2ccc(C#CC3CCCCC3)cc2)nc1C,,,,,8,,,,,,,,,<=3,,,,,,8,
CCCCCC#Cc1ccc(-c2nc(C)c(/C(C)=N/NC3=NCCN3)s2)cc1,>100,8,>100,<=3,8,32,8,16,16,32,16,32,16,<=3,16,<=3,64,<=3,32,4,Ratio (Staphylococcus aureus [5]): <=3; Ratio (Staphylococcus aureus [8]): <=3; Ratio (Staphylococcus aureus [22]): <=3; Ratio (Staphylococcus aureus [23]): >100
C/C(=N\NC(=N)N)c1sc(-c2ccc(C#CC(C)(C)C)cc2)nc1C,>100,4,>100,<=3,4,4,2,2,2,2,4,4,8,<=3,4,<=3,4,<=3,16,4,Activity (HRT-18 cell line): Non-Toxic; Ratio (Staphylococcus aureus [5]): <=3; Ratio (Staphylococcus aureus [8]; read-out: Ratio): 4; selectivity ratio [25]: 7 to 31; Ratio (Staphylococcus aureus [22]; read-out: Ratio): 4; Ratio (Staphylococcus aureus [23]): 4
CCCCCCC#Cc1ccc(-c2nc(C)c(/C(C)=N/NC3=NCCN3)s2)cc1,,,,,16,,,,,,,,,<=3,,,,,,8,
C/C(=N\NC1=NCCN1)c1sc(-c2ccc(C#CC(C)(C)C)cc2)nc1C,>100,4,>100,<=3,4,4,4,2,2,2,4,8,4,<=3,4,<=3,4,<=3,16,2,Activity (HRT-18 cell line): Non-Toxic; Ratio (Staphylococcus aureus [5]): <=3; Ratio (Staphylococcus aureus [8]): <=3; selectivity ratio [25]: 7 to 31; Ratio (Staphylococcus aureus [22]; read-out: Ratio): 4; Ratio (Staphylococcus aureus [23]): 4
